Source: ChEMBL document CHEMBL4229353, “Synthesis and antiviral evaluation of cyclopentyl nucleoside phosphonates” (Eur J Med Chem, 2018)

Experiments:
Human alphaherpesvirus 1 = assay: Antiviral activity against thymidine kinase-deficient ACV-resistant Herpes simplex virus 1 KOS infected in HEL cells assessed as […] measured after 2 to 3 days post infection; type: functional, organism-based; conditions: Human alphaherpesvirus 1, KOS
In short: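 Confluent HEL fibroblast monolayers in 96-well plates were inoculated with 100 CCID50 of HSV-1 (KOS or TK-deficient ACV-resistant KOS). After 2 h adsorption, the inoculum was removed and cells were incubated with varying compound concentrations. Virus-induced cytopathicity was recorded at 2-3 days post-infection.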

Human alphaherpesvirus 3 [1] = assay: Antiviral activity against thymidine kinase expressing Varicella-Zoster virus Oka infected in HEL cells assessed as inhibition of plaque formation measured after 5 days post infection; type: functional, organism-based; conditions: Human alphaherpesvirus 3, strain Oka vaccine, 120 h
In short: (§1)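 Confluent HEL fibroblast monolayers in 96-well plates were inoculated with 20 PFU of VZV (Oka or TK– strain 07-1). After 2 h adsorption, the inoculum was removed and cultures were incubated with varying compound concentrations. Plaque formation was recorded at 5 days post-infection.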

Human alphaherpesvirus 3 [2] = assay: Antiviral activity against thymidine kinase deficient Varicella-Zoster virus 07-1 infected in HEL cells assessed as inhibition of plaque formation measured after 5 days post infection; type: functional, organism-based; conditions: Human alphaherpesvirus 3, 07-1, HEL, 120 h; in short: as §1
[3] = Cytotoxicity against HEL cells assessed as alteration in cell morphology after 3 days by microscopic analysis; type: cell-based; conditions: human
In short: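 Uninfected HEL cell cultures were exposed to graded compound concentrations. MCC is the lowest concentration producing a microscopically detectable alteration of cell morphology.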

Human alphaherpesvirus 2 = assay: Antiviral activity against Herpes simplex virus 2 G infected in HEL cells assessed as […] measured after 2 to 3 days post infection; type: functional, organism-based; conditions: Human alphaherpesvirus 2, strain G
In short: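 Confluent HEL fibroblast monolayers were infected with 100 CCID50 of virus, and the inoculum was removed after 2 h adsorption. Cells were then cultured with serial compound concentrations. Virus-induced cytopathicity was scored at 2-3 days (HSV) or 6-7 days (HCMV) post-infection.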

[4] = Cytostatic activity against HEL cells after 3 days by Coulter counting method; type: cell-based; conditions: human
In short: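 HEL cells were seeded at 5 x 10^3 cells/well and left to proliferate for 24 h. Medium with graded compound concentrations was then added, followed by 3 days at 37 °C. Cells were counted with a Coulter counter. CC50, the concentration halving proliferation relative to untreated controls, was read from plots of cell number (% of control) versus concentration.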

| SMILES | EC50 (Human alphaherpesvirus 1) [µM] | EC50 (Human alphaherpesvirus 3 [1]) [µM] | EC50 (Human alphaherpesvirus 3 [2]) [µM] | MCC at 72 h [3] [µM] | EC50 (Human alphaherpesvirus 2) [µM] | CC50 at 72 h [4] [µM] |
| --- | --- | --- | --- | --- | --- | --- |
| Nc1ccn([C@@H]2C[C@H](OCP(=O)(O)O)C[C@H]2O)c(=O)n1 | > 327 | > 327 | > 327 | > 327 | > 327 | – |
| Nc1ncnc2c1ncn2[C@@H]1C[C@H](OCP(=O)(O)O)C[C@H]1O | 161 | > 303 | > 303 | > 303 | 132 | – |
| Nc1nc2c(ncn2[C@@H]2C[C@H](OCP(=O)(O)O)C[C@H]2O)c(=O)[nH]1 | 99 | 5.35 | 8.83 | > 289 | 57.9 | > 289 |
| Nc1ncnc2c1ncn2[C@@H]1C[C@H](OCP(=O)(O)O)[C@@H](O)C1 | > 303 | 258 | 79 | > 303 | > 303 | – |
| Cc1cn([C@@H]2C[C@H](OCP(=O)(O)O)[C@@H](O)C2)c(=O)[nH]c1=O | 9.89 | 23.1 | 5.73 | > 247 | 92.3 | 69.4 |
| Nc1nc2c(ncn2[C@@H]2C[C@H](OCP(=O)(O)O)[C@@H](O)C2)c(=O)[nH]1 | 14.1 | 17.1 | 8.38 | > 289 | 33.9 | > 289 |
| Cc1cn([C@@H]2C[C@H](OCP(=O)(O)O)C[C@H]2O)c(=O)[nH]c1=O | > 247 | > 247 | > 247 | > 247 | > 247 | – |
| CC(C)OC(=O)[C@H](C)NP(=O)(CO[C@H]1C[C@@H](n2cnc3c(=O)[nH]c(N)nc32)C[C@@H]1O)N[C@@H](C)C(=O)OC(C)C | 35 | 35 | 29.8 | > 175 | 85.5 | > 175 |
| Nc1ccn([C@@H]2C[C@H](OCP(=O)(O)O)[C@@H](O)C2)c(=O)n1 | > 327 | > 327 | > 327 | > 327 | > 327 | – |
| CC(C)OC(=O)[C@H](C)NP(=O)(CO[C@@H]1C[C@@H](O)[C@H](n2cnc3c(=O)[nH]c(N)nc32)C1)N[C@@H](C)C(=O)OC(C)C | > 175 | 66.6 | > 175 | > 175 | > 175 | > 175 |
| Nc1nc2c(ncn2COCCO)c(=O)[nH]1 [ACYCLOVIR] | > 88 | 3.37 | 14.1 | > 444 | 0.29 | > 444 |
| O=c1[nH]c(=O)n([C@H]2C[C@H](O)[C@@H](CO)O2)cc1/C=C/Br [BRIVUDINE] | > 30 | 0.021 | 3.39 | > 300 | > 30 | > 300 |
| Nc1ccn(C[C@@H](CO)OCP(=O)(O)O)c(=O)n1 [CIDOFOVIR] | – | – | – | > 358 | 2.27 | > 358 |
| Nc1nc2c(ncn2COC(CO)CO)c(=O)[nH]1 [GANCICLOVIR] | 3.91 | – | – | > 391 | 0.019 | > 391 |
